Screening data as filed in PubChem.
Compounds with a hit are over-represented: about 2% of the library has one in this group of screens.
TROY signal inh: inhibitors of TROY-dependent NF-kB signaling; Q293 LMP1-TROYcd NF-kB luciferase reporter, 4 h; AID 1347056; actives 0.98% (n = 360,000); inhibition, % at 10 µM;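 active = compounds whose plate-normalised and pattern-corrected inhibition of the luciferase reporter signal at the single screening dose is 50% or more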
NR2E3 ag-1: agonists of human NR2E3 nuclear receptor; Q9Y5X4; CHO-S Gal4-NCOR/VP16-NR2E3 two-hybrid, luciferase; inhibition of corepressor binding, % at 3.98 µM; actives 0.35% (n = 360,000); AID 602229;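 active = inhibition above the mean of all tested compounds plus 3 SD, cut at about 70% in these data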;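 also: 0% = DMSO with NR2E3 transfected cells and 100% = cells lacking NR2E3 construct; higher means lower luciferase signal from less NR2E3 corepressor binding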
Target sequence (Q9Y5X4 whole entry, looked up, the tested form may be a part): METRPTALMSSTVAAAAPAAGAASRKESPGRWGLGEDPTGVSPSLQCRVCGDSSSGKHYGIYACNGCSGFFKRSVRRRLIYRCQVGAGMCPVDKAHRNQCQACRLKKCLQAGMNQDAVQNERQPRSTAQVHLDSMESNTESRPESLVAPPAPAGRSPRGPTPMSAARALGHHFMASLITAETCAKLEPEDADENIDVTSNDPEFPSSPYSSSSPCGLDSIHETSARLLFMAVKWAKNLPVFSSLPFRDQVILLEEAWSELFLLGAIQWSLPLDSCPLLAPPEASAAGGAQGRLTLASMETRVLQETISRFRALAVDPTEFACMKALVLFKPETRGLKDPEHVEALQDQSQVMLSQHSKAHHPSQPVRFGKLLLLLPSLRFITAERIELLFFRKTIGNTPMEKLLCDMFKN
NR2E3 ag-2: NR2E3 (human) agonism | Q9Y5X4 | GST-NR2E3/biotin-RetCOR TR-FRET, 1536-well | inhibition of corepressor binding, % at 4.78 µM | actives 0.12% (n = 320,000);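 active = percent inhibition above the cutoff of mean plus 3 SD of all tested compounds, set per screening campaign, cut at about 20% in these data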;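 also: 0% = DMSO wells and 100% = biotin wells as full block of FRET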
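Test system: GST-NR2E3 and biotin-RetCOR proteins | Quantity: 1.35 nM GST-tagged NR2E3 final | Medium: Tris pH 7.5 | Also added: 7 nM biotin-RetCOR | Dosing: Compound at 4.8 µM, single dose | Timing: 5 h at 4 °C | Detection: Time-resolved FRET | Read-out basis: Percent inhibition | Benchmarks: Biotin wells as high control, 0.6% DMSO wells as low control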
HIF act: HIF pathway transcriptional activation. U2OS HRE-luciferase reporter, luminescence; normalized: DMSO 0%, desferrioxamine 100%. activation, % at 7.5 µM (by protocol). actives 0.32% (n = 300,000). AID 1910;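 active = mean activation of at least 10% of the iron chelator positive control signal, with at least half of replicates also reaching 10%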
LMP1 NFkB inh: Epstein-Barr LMP1 NF-kappaB reporter inhibition; AID 504558; LMP1-induced NF-kappaB luciferase reporter cells, luminescence; actives 0.69% (n = 350,000); inhibition, % at 12.5 µM; in the data active = inhibition above about 41%;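 also: 0% = neutral control wells and 100% = reference inhibitor control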
* = called active by the depositor; ! = not confirmed by another sample.

`COc1cc(C2C(C(=O)c3ccc(C)o3)=C(O)C(=O)N2c2cc(C)on2)cc(OC)c1OC` (configuration not stated) gave TROY signal inh 5, NR2E3 ag-1 -3, NR2E3 ag-2 -2, HIF act 0 and LMP1 NFkB inh 6.
COc1ccc(NS(=O)(=O)c2cccc(NC(=O)c3ccc(S(=O)(=O)N4CCCCCC4)cc3)c2)cc1 was read as TROY signal inh 45, NR2E3 ag-1 83*, NR2E3 ag-2 2, HIF act -1 and LMP1 NFkB inh -14.
Screening O=C(CCN1C(=O)c2cccc([N+](=O)[O-])c2C1=O)NC1CCCCCC1 returned TROY signal inh 10, NR2E3 ag-1 -11 and LMP1 NFkB inh 0.
For CCOC(=O)c1c(-c2ccccc2Cl)csc1NC(=O)CSc1nc(C)cc(=O)[nH]1 the results were TROY signal inh 59*, NR2E3 ag-1 -2, NR2E3 ag-2 0, HIF act 0 and LMP1 NFkB inh 2.
Screening Cc1cc(N2CCCC2=O)cc(C)c1S(=O)(=O)NCCOc1ccc(C(C)(C)C)cc1 returned TROY signal inh 31, NR2E3 ag-1 95*, NR2E3 ag-2 3, HIF act 0 and LMP1 NFkB inh 14.
Screening CCOc1ccccc1NC(=O)C1CCC(=O)N1S(=O)(=O)c1ccc(C)cc1 (configuration not stated) returned TROY signal inh 3, NR2E3 ag-1 26, HIF act -1 and LMP1 NFkB inh 10.
Screening CCOc1cc(CNc2ccc3c(c2)CCC3)ccc1O returned TROY signal inh 50*, NR2E3 ag-1 -30, NR2E3 ag-2 -1, HIF act 2 and LMP1 NFkB inh -18.
For Cc1ccsc1/C=C/c1ccc2ccccc2n1 the results were TROY signal inh 47, NR2E3 ag-1 -153, NR2E3 ag-2 1, HIF act -3 and LMP1 NFkB inh 70*.
Screening CC(=O)c1ccc(NC(=S)NCc2ccc(Cl)cc2Cl)cc1 returned TROY signal inh 57*, NR2E3 ag-1 -10, NR2E3 ag-2 3, HIF act 0 and LMP1 NFkB inh -8.
Screening CC(C)(C)OC(=O)NCCCCCNC(=O)c1[nH]cnc1C(=O)Nc1ccc(Cl)cc1 returned TROY signal inh 57*, NR2E3 ag-1 -5, NR2E3 ag-2 -1 and LMP1 NFkB inh 8.
For CS(=O)(=O)N(CC(=O)N1CCc2ccccc2C1)c1cccc(Br)c1 the results were TROY signal inh -4, NR2E3 ag-1 -1, NR2E3 ag-2 -1, HIF act 0 and LMP1 NFkB inh -4.
`Cc1nc(-c2ccc(C(=O)Nc3cccc(F)c3)cc2)cs1` gave TROY signal inh 56*, NR2E3 ag-1 -137, NR2E3 ag-2 5, HIF act -13 and LMP1 NFkB inh -3.
For CCOC(=O)C(=CNc1ccc(C(F)(F)F)cc1)C(=O)OCC the results were TROY signal inh -28, NR2E3 ag-1 6, NR2E3 ag-2 2, HIF act 0 and LMP1 NFkB inh -1.
Screening CSc1nc(-c2ccc(C)cc2)nc(C(Cl)Cl)n1 returned TROY signal inh 1, NR2E3 ag-1 -16, NR2E3 ag-2 2, HIF act -1 and LMP1 NFkB inh 60*.
Screening N/C(=N\NC(=O)Nc1ccc(Cl)cc1)c1ccccn1 returned TROY signal inh 64*, NR2E3 ag-1 -93, NR2E3 ag-2 -3, HIF act 2 and LMP1 NFkB inh -9.
Screening COC(=O)[C@@]1(C)[C@H]2C(=O)N(Cc3ccccc3)C(=O)[C@H]2[C@H]2CN=C(SCc3ccc(Cl)cc3)N21 returned TROY signal inh 13, NR2E3 ag-1 -10 and LMP1 NFkB inh 70*.
C[N+](C)(C)CCC(=O)N1C/C(=C/c2ccccc2)C(=O)/C(=C\c2ccccc2)C1 was read as TROY signal inh 10, NR2E3 ag-1 0 and LMP1 NFkB inh -42.
Screening Cc1ccc(C(=O)OCn2ncc(Cl)c(Cl)c2=O)cc1 returned TROY signal inh 68*, NR2E3 ag-1 44, NR2E3 ag-2 6, HIF act -3 and LMP1 NFkB inh 89*.
For Nc1c(C(O)(C(F)(F)F)C(F)(F)F)cc(C(O)(C(F)(F)F)C(F)(F)F)c2ccccc12 the results were TROY signal inh 52*, NR2E3 ag-1 11, NR2E3 ag-2 -1, HIF act 0 and LMP1 NFkB inh -13.
For CC(C)(C)c1ccc(CC(=O)N2CCC2(C)C(=O)NS(=O)(=O)c2cccc(OC(F)F)c2)cc1 (configuration not stated) the results were TROY signal inh 8 and NR2E3 ag-1 28.
C=C1C(=O)O[C@@H]2[C@H]1[C@@H](OC(=O)/C(C)=C/C)C/C(C)=C\C(=O)/C=C(\C)[C@@H]2O was read as TROY signal inh 29, NR2E3 ag-1 42, NR2E3 ag-2 -1, HIF act 0 and LMP1 NFkB inh 67*.
Cc1nnc(SCC(=O)Nc2cc(C(C)(C)C)nn2-c2ccccc2)s1 was read as TROY signal inh 11, NR2E3 ag-1 -12, NR2E3 ag-2 0, HIF act 0 and LMP1 NFkB inh -3.
For O=C(Nc1ccccc1)C1=C[C@H](C2CCCCC2)C[C@H](OCCCCO)O1 the results were TROY signal inh 67*, NR2E3 ag-1 -32, NR2E3 ag-2 0, HIF act 1 and LMP1 NFkB inh 5.
`CCCC(=O)NC(c1cccc([N+](=O)[O-])c1)c1ccc2cccnc2c1O` (configuration not stated) gave TROY signal inh 14, NR2E3 ag-1 -17 and LMP1 NFkB inh 68*.
Screening Cc1ccc(N=Nc2ccc(O)c3ncccc23)cc1C returned TROY signal inh 9, NR2E3 ag-1 -18, NR2E3 ag-2 0, HIF act 7 and LMP1 NFkB inh -8.
O=C1NCCN1CCNc1nc(NCc2ccccc2)nc2ccsc12 was read as TROY signal inh -1 and NR2E3 ag-1 1.
COc1cc(/C=C2\N=C(C)OC2=O)cc(Cl)c1OC(C)=O was read as TROY signal inh -8, NR2E3 ag-1 15, NR2E3 ag-2 3, HIF act -1 and LMP1 NFkB inh 5.
For O=C(O)c1cnc(-c2ccccc2)nc1Sc1ccc(Cl)cc1Cl the results were TROY signal inh 61*, NR2E3 ag-1 5, NR2E3 ag-2 1, HIF act 0 and LMP1 NFkB inh 1.
Screening C[n+]1c2cc(N)ccc2cc2ccc(N)cc21 returned TROY signal inh -50, NR2E3 ag-1 -23 and LMP1 NFkB inh 72*!.
Screening c1ccc(CCCNCCCn2cnc3c(OCc4ccccc4)ncnc32)cc1 returned TROY signal inh 8, NR2E3 ag-1 15 and LMP1 NFkB inh -3.
